Test results reported in ChEMBL document CHEMBL1132938, “Novel synthetic oleanane and ursane triterpenoids with various enone functionalities in ring A as inhibitors of nitric oxide production in mouse macrophages” (J Med Chem, 2000).

How the values were obtained:
Assay type in all cases: functional; call rule not given here
[1] = species: Mus musculus; assay: 50 percent inhibitory concentration of compound to inhibit nitric oxide production induced by IFN-gamma in mouse macrophages
Outline: (§1)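 Peritoneal macrophages from female CD-1 mice (5-10 weeks old) were harvested 4 days after ip injection of 2 mL 4% thioglycollate. Cells were seeded at 2×10^5/well and incubated 48 h with 20 ng/mL recombinant mouse IFN-γ, with or without compound (DMSO, final ≤0.1%). Compounds were tested over 0.1 pM–1 μM (10-fold) or 0.01–40 μM (4-fold). Nitrite in the supernatant was measured by Griess reagent at 550 nm against a sodium nitrite standard, in triplicate. Values are the average of two experiments.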

[2] = species: Mus musculus; assay: 50 percent inhibitory concentration of compound to inhibit nitric oxide production induced by IFN-gamma in mouse macrophages (Not active below 1 uM); outline: as §1
[3] = species: Mus musculus; assay: 50 percent inhibitory concentration of compound to inhibit nitric oxide production induced by IFN-gamma in mouse macrophages (Toxic above 1 uM); outline: as §1
[4] = species: Mus musculus; assay: (§2) Percent inhibition of nitric oxide production induced by IFN-uM concentration; design: concentration or dose not given beside the values
[5] = species: Mus musculus; assay: 50 percent inhibitory concentration of compound to inhibit nitric oxide production induced by IFN-gamma in mouse macrophages (Not active below 10 uM); outline: as §1
[6] = species: Mus musculus; assay: 50 percent inhibitory concentration of compound to inhibit nitric oxide production induced by IFN-gamma in mouse macrophages (Toxic above 10 uM); outline: as §1
[7] = species: Mus musculus; assay: as §2
[8] = species: Mus musculus; assay: 50 percent inhibitory concentration of compound to inhibit nitric oxide production induced by IFN-uM); outline: as §1

IC50 [1] [µM]	SMILES	Inhibition [4] [%]	further results
6.2	C[C@@H]1CC[C@]2(C(=O)O)CC[C@]3(C)C(=CC[C@@H]4[C@@]5(C)C=C(C#N)C(=O)C(C)(C)[C@@H]5CC[C@]43C)C2[C@H]1C (stereo partly specified)	–	–
–	CC1(C)CC[C@]2(C(=O)O)CC[C@]3(C)C(=CC[C@@H]4[C@@]5(C)C=C(C=O)C(=O)C(C)(C)[C@@H]5CC[C@]43C)C2C1 (stereo partly specified)	–	IC50 [2]: Not active below 1 uM; IC50 [3]: Not active below 1 uM
> 40	COC(=O)[C@]12CCC(C)(C)CC1C1=CC[C@@H]3[C@@]4(C)C=CC(=O)C=C4CC[C@@]3(C)[C@]1(C)CC2 (stereo partly specified)	–	–
13	C[C@@H]1CC[C@]2(C(=O)O)CC[C@]3(C)C(=CC[C@@H]4[C@@]5(C)C=CC(=O)C(C)(C)[C@@H]5CC[C@]43C)C2[C@H]1C (stereo partly specified)	41	–
5.1	COC(=O)[C@]12CC[C@@H](C)[C@H](C)C1C1=CC[C@@H]3[C@@]4(C)C=C(C#N)C(=O)C(C)(C)[C@@H]4CC[C@@]3(C)[C@]1(C)CC2 (stereo partly specified)	–	–
13	CC1(C)CC[C@]2(C(=O)O)CC[C@]3(C)C(=CC[C@@H]4[C@@]5(C)C=CC(=O)C=C5CC[C@]43C)C2C1 (stereo partly specified)	–	–
–	C[C@@H]1CCC2(C(=O)O)CC[C@]3(C)C(=CC[C@@H]4[C@@]5(C)CC[C@H](O)C(C)(C)[C@@H]5CC[C@]43C)C2[C@H]1C (stereo partly specified)	0	IC50 [5]: Not active below 10 uM; IC50 [6]: Not active below 10 uM
31	COC(=O)C12CCC(C)(C)CC1C1=CC[C@@H]3[C@@]4(C)C=CC(=O)C(C)(C)[C@@H]4CC[C@@]3(C)[C@]1(C)CC2 (stereo partly specified)	19	–
–	CC(=O)OC[C@]12CCC(C)(C)CC1C(=O)[C@](C)([C@]1(C)CC[C@H]3C(C)(C)[C@@H](OC(C)=O)CC[C@]3(C)[C@H]1CC=O)CC2 (stereo partly specified)	–	Inhibition [7]: 52%
–	COC(=O)[C@]12CCC(C)(C)CC1C1=CC[C@@H]3[C@@]4(C)C=C(C=O)C(=O)C(C)(C)[C@@H]4CC[C@@]3(C)[C@]1(C)CC2 (stereo partly specified)	–	IC50 [2]: Not active below 1 uM; IC50 [8]: Not active below 1 uM
